Data on 25 compounds can be found in ChEMBL document CHEMBL1156162, “Investigating the anti-proliferative activity of styrylazanaphthalenes and azanaphthalenediones” (Bioorg Med Chem, 2010).

Usually IC50 stands for the concentration at which inhibition is half-maximal.

The subject of data set [1] is NIH3T3 (Mus musculus). The experiment in a line: Cytotoxicity against mouse NIH/3T3 cells assessed as IC50.
For data set [2], the system named is HCT-116. The experiment in a line: Cytotoxicity against human HCT116 cells assessed as decrease in survival fraction of cells at 46 uM after 96 hrs by colonogenic assay. It is filed as functional. The essentials: (§1)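 HCT116 cells (8.5×10⁴ or 2.1×10⁵) were seeded in 35-mm dishes and held 18 h, then exposed to 0.58 or 46 µM in medium for 24 h or 96 h. Cells were trypsinised and re-seeded drug-free, then grown 9 days at 37 °C. Colonies were fixed in ethanol, stained with crystal violet, and those of ≥50 cells counted. Survival fraction was taken relative to untreated cells; means of 3 or 2 experiments.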

Data set [3] relates to SK-N-MC. The experiment in a line: Cytotoxicity against human SK-N-MC cells after 72 hrs by MTT assay. It is filed as functional, cell-based. Summed up:
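SK-N-MC cells in MEM with 10% FBS, pyruvate, non-essential amino acids, glutamine, antibiotics and fungizone. Seeded 24 h before treatment, then 72 h with varying concentrations. MTT (5 mg/mL stock) added for 2 h at 37 °C, followed by lysis and OD at 570 nm. IC50 derived; triplicate wells, experiments repeated 3–7 times.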
For orientation: Tetrazolium dyes change colour on reduction, which living cells bring about.

The nature of data set [4]: Lipophilicity, log K by RT-HPLC method. It is filed as physicochemical. Summed up: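 RP-HPLC on a C18 column (5 µm, 4.6 × 250 mm) with photodiode array detection, column at 30 °C and samples at 10 °C. Lipophilicity expressed as capacity factor k and calculated log k.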
Data set [5] concerns HCT-116. Kind of data set: Cytotoxicity against human HCT116 cells assessed as decrease in survival fraction of cells at 0.58 uM after 96 hrs by colonogenic assay. It is filed as functional. Summed up:
as §1

For data set [6], the system named is HCT-116. The experiment in a line: Cytotoxicity against human HCT116 cells assessed as decrease in survival fraction of cells at 0.58 uM after 24 hrs by colonogenic assay. In kind it is functional. The essentials:
as §1

Data set [7] concerns HCT-116. The experiment in a line: Cytotoxicity against human HCT116 cells after 24 to 96 hrs by MTS assay. It is filed as functional, cell-based. The essentials:
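HCT116 cells grown as monolayers in DMEM with 12% FBS and antibiotics at 37 °C, 5% CO2. Seeded at 3.5×10³, 7×10³ or 9×10³ cells/well, cultured 18 h, then exposed to 0.58 or 46 µmol/L final for 24, 48 or 96 h at 37 °C. Medium replaced with phenol red-free DMEM, MTS added for 1 h, absorbance read at 490 nm.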

Data set [8] concerns NIH3T3 (Mus musculus). The experiment in a line: Cytotoxicity against mouse NIH/3T3 cells assessed as IC50. This is another data set of the same source.
The test system of data set [9] is HCT-116. The experiment in a line: Cytotoxicity against human HCT116 cells assessed as decrease in survival fraction of cells at 46 uM after 24 hrs by colonogenic assay. In kind it is functional. Summed up:
as §1

A short description of data set [10]: Cytotoxicity against mouse NIH/3T3 cells assessed as viable cells after 72 hrs by MTT assay. In kind it is cell-based. Particulars: NIH3T3, 72 h.
The subject of data set [11] is L1210. The experiment in a line: Antiproliferative activity against mouse L1210 cells. In kind it is functional, cell-based.

Take `COc1ccccc1/C=C/c1nc(Cl)c2ccccc2n1`: the IC50 is above 100 µM in data set [1], 0.58 µM in data set [3], 9.4 µM in data set [7] and above 100 µM in data set [8]. Also, the Activity in data set [2] is 0; in data set [5] it was 0; in data set [6], 0.43; in [9], 0.03. Also, the “log K” value in data set [4] is recorded as 1.365.
For `COc1ccc(/C=C/c2nc(Cl)c3ccccc3n2)cc1`, the figures for the IC50 in [3] and in [8] were 4.34 µM and above 100 µM, respectively. Also, the “log K” value in data set [4] was 1.134.
As to `COc1ccc(/C=C/c2nc3ccccc3c(=O)[nH]2)c(OC)c1`, in data set [3], the 50% inhibitory concentration (IC50) was above 6.25 µM. Also, the “log K” value in [4] amounted to 1.198.
Turning to `O=c1[nH]c(/C=C/c2ccc(O)c(O)c2O)nc2ccccc12`, the “log K” value in data set [4] is recorded as 0.551. The compound further yielded a 50% inhibitory concentration (IC50) in data set [7] above 46 µM.
In the case of `O=c1[nH]c(/C=C/c2ccc(Br)cc2)nc2ccc([N+](=O)[O-])cc12`, in [3], the concentration for half-maximal inhibition (IC50) is above 6.25 µM. Further, the “log K” value in [4] was determined as 1.675.
Turning to `Clc1nc(/C=C/c2ccccc2)nc2ccccc12`, the IC50 is 4.96 µM in data set [3] and 3.04 µM in data set [10]. Also, the “log K” value in [4] is reported as 1.109.
Take `COc1ccccc1/C=C/c1nc2ccccc2c(=O)[nH]1`: the IC50 in [3] came out at 2.88 µM; in data set [10], 1.17 µM; in data set [7], 1.58 µM. Moreover, the “log K” value in data set [4] came to 1.151.
For `O=c1[nH]c(/C=C/c2ccc(Br)cc2)nc2ccccc12`, the half-maximal inhibitory concentration (IC50) in data set [3] stood at 2.85 µM. Besides, the “log K” value in [4] worked out at 1.593.
`O=Cc1ccc(/C=C/c2nc3ccccc3c(=O)[nH]2)cc1`: in data set [3], the IC50 was above 6.25 µM. The “log K” value in data set [4] was 1.035.
In the case of `COc1cccc(/C=C/c2nc(Cl)c3ccccc3n2)c1`, the half-maximal inhibitory concentration (IC50) in data set [3] was 5.28 µM; in data set [8] it was above 100 µM. Also, the “log K” value in data set [4] was 1.183.
For the compound `Cc1nc2ccccc2c(=O)n1C(N)=O`, the concentration for half-maximal inhibition (IC50) is above 6.25 µM in data set [3] and above 600 µM in data set [7]. Further, the “log K” value in data set [4] is 0.553.
With `Cc1nc2ccc([N+](=O)[O-])cc2c(=O)n1C(N)=O`, the IC50 in data set [3] is above 6.25 µM; in [7] it was above 92 µM. In addition, in data set [4], the “log K” value stood at 0.958.
For the compound `O=c1[nH]c(/C=C/c2ccccc2Br)nc2ccccc12`, the 50% inhibitory concentration (IC50) in [3] is above 6.25 µM; in data set [7], above 46 µM. Also, the “log K” value in data set [4] stood at 1.483.
In the case of `COc1cccc(/C=C/c2nc3ccccc3c(=O)[nH]2)c1`, in [3], the IC50 is 5.13 µM. The “log K” value in [4] stood at 1.184.
For `O=c1[nH]c(/C=C/c2cccc(Br)c2)nc2ccccc12`, in that order: above 6.25 µM and 1.59.
In data set [3], `O=c1[nH]c(/C=C/c2cccc(Cl)c2)nc2ccccc12` registered an IC50 above 6.25 µM. For the same compound, the “log K” value in [4] came to 1.506.
Regarding `COc1ccc(/C=C/c2nc3ccccc3c(=O)[nH]2)cc1`, the IC50 in data set [3] was above 6.25 µM; in [7] it was above 46 µM; in [8] it was above 100 µM. Moreover, the “log K” value in [4] was determined as 1.135.
With `COc1ccc(/C=C/c2nc(Cl)c3ccccc3n2)c(OC)c1`, the values for the 50% inhibitory concentration (IC50) in data set [3], in data set [7] and in data set [8] were 1.75 µM, 23 µM and 34.1 µM, respectively. The “log K” value in [4] is given as 1.195.
`CC(=O)NC1=CC(=O)c2cnc(C)nc2C1=O`: the Activity is given as 0 in [2], 0.26 in [5], 1.2 in [6] and 0 in [9]. In addition, the “log K” value in [4] was 0.017. Further, the IC50 in [7] is 17 µM.
Consider `CC(=O)C1=CC(=O)c2nc(C)ccc2C1=O`, for which the Activity stood at 0 in data set [2], 0.21 in [5], 1.07 in data set [6] and 0.04 in data set [9]. In [7], the IC50 worked out at 10.9 µM.
Take `Oc1cccc2ccc(/C=C/c3ccc(Cl)cc3)nc12`: the IC50 in data set [3] was 0.7 µM. Moreover, the “log K” value in [4] was 1.539.
`COc1ccc2nc(/C=C/c3ccccc3)[nH]c(=O)c2c1` came in with an IC50 in [11] of 3.59 µM.
Take `O=c1[nH]c(/C=C/c2ccccc2)nc2ccccc12`: the IC50 was determined as 1.39 µM in data set [3], 2.4 µM in [10] and 2.53 µM in [7]. Further, in data set [4], the “log K” value is listed as 1.115.
In data set [3], `CC(=O)N(O)CCCCCNC(=O)CCC(=O)N(O)CCCCCNC(=O)CCC(=O)N(O)CCCCCN` [DEFEROXAMINE] registered an IC50 of 9.89 µM.
Regarding `COc1cccc2c1C(=O)c1c(O)c3c(c(O)c1C2=O)C[C@@](O)(C(=O)CO)C[C@@H]3O[C@H]1C[C@H](N)[C@H](O)[C@H](C)O1` [DOXORUBICIN], the figures for the 50% inhibitory concentration (IC50) in data set [3] and in [7] were 0.12 µM and 5.95 µM, respectively.
